Results pooled from the literature.
Lines come from different studies, so protocols differ.
Target: Myosin light chain kinase, smooth muscle (MYLK, Homo sapiens, UniProt Q15746)

Cc1cnc(Nc2ccc(C(=O)N3CCC(N4CCCC4)CC3)cc2)nc1-c1cc2ccccc2s1 gave a remaining binding of 15% (binding, competition with immobilised ligand; 1 µM).
The remaining binding of C[C@H]1CCN(c2nccc(-c3cnn4ncccc34)n2)C1 is reported as 91% (binding; 1 µM).
For COc1cccc(CNC(=O)c2nc3scc(COCc4ccc(C(=O)O)cc4)c3c(=O)[nH]2)c1, the remaining binding was 100% (cell-free assay, competition with immobilised ligand; 1 µM).
COc1ccnn2ncc(-c3ccnc(N(C)C)n3)c12 has a remaining binding of 100% (binding; 1 µM).
With CS(=O)(=O)N1CCCC(NC(=O)[C@H](CCC2CCCCC2)NC(=O)c2ccc(CNC(=O)c3cnc4ccccn34)cc2)C1 (some centres unmarked) the remaining binding was 100% (cell-free assay, competition with immobilised ligand; 0.1 µM).
COc1cnc(Nc2cccc(S(N)(=O)=O)c2)nc1N1CCN(c2ccccc2)C(=O)C1 gave a remaining binding of 97% (binding, competition with immobilised ligand; 1 µM).
With F[C@@H]1CCN(c2nccc(-c3cnn4ncccc34)n2)C1 the remaining binding was 72% (binding; 1 µM).
For O=C(NCC1CCOCC1)c1n[nH]cc1NC(=O)c1c(F)cccc1F, the remaining binding was 70% (binding, competition with immobilised ligand; 1 µM).
The remaining binding of Cc1cc(C)c(-n2ccn3nc(-c4cccnc4)cc23)cc1NC(=O)c1cc(C#N)cc(S(F)(F)(F)(F)F)c1 is reported as 57.7% (cell-free assay, competition with immobilised ligand; 0.1 µM).
For c1cncc(-c2cccc(Nc3nccc(NC4CCCCC4)n3)c2)c1, the remaining binding was 62% (binding, competition with immobilised ligand; 10 µM).
With NS(=O)(=O)c1cc(NC(=O)C2(c3ccccc3Cl)CC2)ccc1Oc1cccc(Cl)c1 the remaining binding was 72% (cell-free assay, competition with immobilised ligand; 1 µM).
CN(CCCC(F)(F)F)c1nccc(-c2cnn3ncccc23)n1 has a remaining binding of 100% (binding; 1 µM).
O=C(c1ccc(Nc2ncc(Cl)c(-c3ccc(Cl)s3)n2)cc1)N1CCC(N2CCCC2)CC1 has a remaining binding of 66% (binding, competition with immobilised ligand; 1 µM).
For CCN1CCN(Cc2ccc(C(=O)Nc3ccc(C)c(Oc4ccc5c(c4)CC(=O)N5)c3)cc2C(F)(F)F)CC1, the remaining binding was 100% (binding, competition with immobilised ligand; 1 µM).
CN(c1nccc(-c2cnn3ncccc23)n1)C1CC1 has a remaining binding of 100% (binding; 1 µM).
C[C@@H]1CN(c2cc(-c3nn(C)c4ccc(OC5(C)CC5)cc34)ncn2)C[C@H](C)O1 has a remaining binding of 64% (cell-free assay, competition with immobilised ligand; 1 µM).
N[C@H]1CCN(c2nccc(-c3cnn4ncccc34)n2)C1 gave a remaining binding of 81% (binding; 1 µM).
O=C(NCc1ncc(C(F)(F)F)cc1Cl)c1ccc2c(c1)C1(CCS(=O)(=O)CC1)[C@H](C1CC1)N2S(=O)(=O)c1ccc(F)cc1 gave a remaining binding of 77% (cell-free assay, competition with immobilised ligand; 1 µM).
With O=C(c1ccc(Nc2nccc(-c3cc4ccccc4s3)n2)cc1)N1CCC(N2CCCC2)CC1 the remaining binding was 61% (binding, competition with immobilised ligand; 1 µM).
With CNC(=O)[C@@H]1CC[C@@H](n2c(-c3ccc4cnccc4c3)nc3ccc(C(=O)NCc4cccc(C(N)=O)c4)cc32)C1 the remaining binding was 100% (binding, competition with immobilised ligand; 1 µM).
